Assay results taken from PMC2735267 (Neuropharmacology, 2009).
Like-named read-outs stand apart in the source and are kept apart here.

Columns and labels:
human α7 = conditions: read-out: Ki human α7; expressed in Xenopus oocytes; ref Slater et al., 2003; cited from earlier work
DBA/2J mice [1] = test: 3-IC-induced hypothermia; type: in vivo, mouse
[2] = system: cytisine-resistant [125I]epibatidine binding sites (mixed population of nAChR); conditions: membranes, any brain region analyzed; 0.2 mg/kg/h iv 7 days
α7-nAChR = α7-nAChR (Mus musculus, UniProt P49582); test: biochemical; type: binding, C57BL/6J mice; conditions: read-out: [125I]α-bungarotoxin (WT) Ki; […]; 0.5 nM ligand; one-site model
Sequence of α7-nAChR (P49582 23-502): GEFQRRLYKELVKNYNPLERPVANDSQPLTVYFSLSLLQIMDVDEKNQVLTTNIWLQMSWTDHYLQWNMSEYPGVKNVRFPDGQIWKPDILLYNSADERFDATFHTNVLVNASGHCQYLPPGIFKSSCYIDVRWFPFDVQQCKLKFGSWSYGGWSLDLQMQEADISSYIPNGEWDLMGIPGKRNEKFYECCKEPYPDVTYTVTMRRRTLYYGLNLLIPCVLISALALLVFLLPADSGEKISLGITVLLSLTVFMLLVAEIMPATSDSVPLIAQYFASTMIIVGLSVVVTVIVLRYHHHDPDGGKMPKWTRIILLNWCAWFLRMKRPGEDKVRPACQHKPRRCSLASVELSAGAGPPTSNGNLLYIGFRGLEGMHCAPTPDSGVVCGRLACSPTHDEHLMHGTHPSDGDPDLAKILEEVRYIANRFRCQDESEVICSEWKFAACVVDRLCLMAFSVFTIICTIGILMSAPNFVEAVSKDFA

α7* receptors = conditions: read-out: Ki α7* receptors in rat brain; ref Abin-Carriquiry et al., 2006; cited from earlier work
DBA/2J mice [3] = test: Chronic intravenous 3-IC infusion and tolerance test; type: in vivo, mouse
[4] = system: [3H]noradrenaline release; conditions: read-out: EC50 [3H]noradrenaline release; rat hippocampal slices; ref Abin-Carriquiry et al., 2006; cited from earlier work
[5] = system: A85380-resistant [125I]epibatidine binding sites (mainly α3β4* nAChR); conditions: membranes; 0.2 mg/kg/h iv 7 days
α7* nAChR binding sites = type: in vivo, DBA/2J mice; conditions: cerebral cortex membranes; 0.2 mg/kg/h iv 7 days
β2 null mutant mice = test: 3-IC-induced hypothermia in β2 null mutant and wild-type mice; type: in vivo, mouse; conditions: 0.2 mg/kg ip
In short: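 Null mutants were backcrossed onto C57BL/6J for at least 10 generations, genotyped from tail DNA, and compared with wild-type mice (β2-/- n = 5; β4-/- n = 5). Test compound was given at 0.2 mg/kg IP in 10 µl/g body weight. Rectal temperature was taken every 5 minutes with a peanut-oil-lubricated probe inserted 1.5 cm. Data are mean ± SEM, analysed by repeated-measures ANOVA (time × genotype).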

[6] = system: cytisine-resistant [125I]epibatidine binding sites; conditions: for Cytisine-resistant [125I]epibatidine binding: 3-IC 0.2 mg/kg/h iv 7 days; for Cytisine-resistant [125I]epibatidine binding % change: 3-IC 0.2 mg/kg/h iv 7 days vs saline
[7] = dorsolateral geniculate nucleus

## O=c1c(I)ccc2n1C[C@@H]1CNC[C@H]2C1 [3-IC, 3-iodocytisine]
Human α7
  Ki: 0.007 µM
DBA/2J mice [1]; 0.2 mg/kg ip acute, DBA/2J
  decrease of basal temperature: 7.7 ± 0.5 °C
DBA/2J mice [1]; 0.2 mg/kg ip, DBA/2J and C57BL/6J
  tremors or diarrhea: without inducing tremors or diarrhea
DBA/2J mice [1]; 1 mg/kg ip, DBA/2J
  maximal temperature decrease: 11.9 ± 0.4 °C
DBA/2J mice [1]; 3-IC 0.2 mg/kg, DBA/2J
  time of maximal hypothermia after 3-IC injection, saline pretreated: 40 min
DBA/2J mice [1]; any dose tested (0.05-1 mg/kg ip), DBA/2J and C57BL/6J
  seizures: no seizures were noted
DBA/2J mice [1]; hexamethonium experiment, 3-IC 0.2 mg/kg, DBA/2J
  maximal 3-IC-induced hypothermia after saline pretreatment: 8.10 ± 0.63 °
DBA/2J mice [1]; ip acute, DBA/2J and C57BL/6J
  doses at which tremors were seen: above 0.5 mg/kg
DBA/2J mice [1]; ip, DBA/2J, maximal drop in temperature
  ED50 for hypothermia: 0.15 ± 0.04 mg/kg
DBA/2J mice [1]; mecamylamine experiment, 3-IC 0.2 mg/kg ip, DBA/2J
  3-IC-induced hypothermia after saline pretreatment: 8.50 ± 0.42 °C
[2]
  density of cytisine-resistant [125I]epibatidine binding sites vs saline: No significant differences
α7-nAChR
  Ki: 0.0022 ± 0.0012 µM
α7* receptors
  Ki: 0.115 µM
DBA/2J mice [3]; 0.2 mg/kg/h iv 7 days
  tolerance after chronic infusion: did not elicit tolerance
DBA/2J mice [3]; after 24 hours of continuous intravenous infusion of 0.5 mg/kg/h
  decrease of body temperature during infusion: 13 ± 0.3 °C
DBA/2J mice [3]; continuous intravenous infusion
  infusion doses that elicited tremors: higher than 0.2 mg/kg/h
[4]
  EC50: 0.22 µM
[5]
  A85380 resistant component of [125I]epibatidine binding: unmodified
α7* nAChR binding sites
  increase in [125I]α-bungarotoxin binding sites compared to saline: 58%
β2 null mutant mice; β2+/+ mice
  maximal 3-IC induced hypothermia (decrease of temperature): 9.8 ± 0.76 °C
β2 null mutant mice; β2-/- mice
  maximal 3-IC induced hypothermia (decrease of temperature): 8.4 ± 1 °C
[6]; anterior olfactory nucleus
  Cytisine-resistant [125I]epibatidine binding: 13.27 ± 2.48 fmol/mg
[6]; anteromedial thalamic nucleus
  Cytisine-resistant [125I]epibatidine binding: 3.97 ± 0.25 fmol/mg
  Cytisine-resistant [125I]epibatidine binding % change: 22.0%
[6]; autoradiography, 0.2 mg/kg/h iv 7 days
  cytisine-resistant [125I]epibatidine sites after chronic treatment: not affected
[6]; caudate putamen
  Cytisine-resistant [125I]epibatidine binding: 2.39 ± 0.29 fmol/mg
  Cytisine-resistant [125I]epibatidine binding % change: 18.2%
[6]; cingulate cortex
  Cytisine-resistant [125I]epibatidine binding: 1.25 ± 0.13 fmol/mg
  Cytisine-resistant [125I]epibatidine binding % change: 26.9%
[6]; dentate gyrus (granular layer)
  Cytisine-resistant [125I]epibatidine binding: 1.15 ± 0.06 fmol/mg
  Cytisine-resistant [125I]epibatidine binding % change: 17.3%
[6]; [7]
  Cytisine-resistant [125I]epibatidine binding: 9.89 ± 0.66 fmol/mg
  Cytisine-resistant [125I]epibatidine binding % change: -2.8%
[6]; dorsomedial thalamic nucleus
  Cytisine-resistant [125I]epibatidine binding: 3.78 ± 0.50 fmol/mg
  Cytisine-resistant [125I]epibatidine binding % change: 5.3%
[6]; fasciculus retroflexus
  Cytisine-resistant [125I]epibatidine binding: 63.47 ± 4.86 fmol/mg
  Cytisine-resistant [125I]epibatidine binding % change: 3.1%
[6]; hippocampus (CA1-3)
  Cytisine-resistant [125I]epibatidine binding: 0.98 ± 0.06 fmol/mg
  Cytisine-resistant [125I]epibatidine binding % change: 20.2%
[6]; inferior colliculus (central)
  Cytisine-resistant [125I]epibatidine binding: 4.00 ± 1.42 fmol/mg
  Cytisine-resistant [125I]epibatidine binding % change: 68.2%
[6]; inferior colliculus (dorsal)
  Cytisine-resistant [125I]epibatidine binding: 10.17 ± 2.62 fmol/mg
  Cytisine-resistant [125I]epibatidine binding % change: 67.7%
[6]; inferior colliculus (external)
  Cytisine-resistant [125I]epibatidine binding: 2.55 ± 0.19 fmol/mg
  Cytisine-resistant [125I]epibatidine binding % change: 24.2%
[6]; interpeduncular nucleus
  Cytisine-resistant [125I]epibatidine binding: 211.95 ± 31.83 fmol/mg
[6]; medial geniculate nucleus
  Cytisine-resistant [125I]epibatidine binding: 4.43 ± 0.80 fmol/mg
  Cytisine-resistant [125I]epibatidine binding % change: 38.1%
[6]; medial habenula
  Cytisine-resistant [125I]epibatidine binding: 282.84 ± 31.53 fmol/mg
  Cytisine-resistant [125I]epibatidine binding % change: -13.5%
[6]; nucleus accumbens
  Cytisine-resistant [125I]epibatidine binding: 1.95 ± 0.21 fmol/mg
  Cytisine-resistant [125I]epibatidine binding % change: 12.9%
[6]; olfactory tubercle
  Cytisine-resistant [125I]epibatidine binding: 2.9 ± 0.5 fmol/mg
  Cytisine-resistant [125I]epibatidine binding % change: -17.1%
[6]; optic tract
  Cytisine-resistant [125I]epibatidine binding: 1.75 ± 0.22 fmol/mg
  Cytisine-resistant [125I]epibatidine binding % change: 26.1%
[6]; parietal cortex (layers 1-3)
  Cytisine-resistant [125I]epibatidine binding: 0.62 ± 0.06 fmol/mg
  Cytisine-resistant [125I]epibatidine binding % change: 24.6%
[6]; parietal cortex (layers 4-6)
  Cytisine-resistant [125I]epibatidine binding: 1.29 ± 0.07 fmol/mg
  Cytisine-resistant [125I]epibatidine binding % change: 45.9%
